Source: PubChem
Ins promoter up: MIN6 insulin promoter up-regulation | MIN6 insulin promoter-GFP reporter, high-content imaging; stronger effect = higher value | AID 1625 | z-score at 5 µM | 0.3% of 190,000 active;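 active means z-score above 3 at 5 µM with at least 500 cells counted in the well; inconclusive means wells under 500 cells, flagged as cytotoxic or low count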
Autophagy HCS: modulators of autophagy | MEF GFP-LC3 puncta imaging; test concentration mostly 10 µM | calls only at 10 µM (by protocol) | 0.98% of 190,000 active | AID 463193;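 active means percentage of spot-positive cells more than 3 SD above its plate mean, without a fluorescence outlier flag or 80% toxicity; inconclusive means no clear call, values can overlap the other calls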
SKKanGAS inh: blocks kanamycin growth of S. pyogenes SKKanGAS strain; BacTiter-Glo, 6 h; inhibition, % at 7.5 µM; 1.3% of 300,000 active; AID 1662;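 active means mean replicate score, as percent of positive control median, at least 50; inconclusive means mean below 50 but one replicate at or above 50; inactive means mean and every replicate below 50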;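 further: strain carries kanamycin resistance gene driven by streptokinase promoter and grows in 40 µg/ml kanamycin; loss of luminescence reflects streptokinase promoter inhibition or plain growth inhibition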
KCC2 mod: KCC2 (human) Cl- transport modulation; Q9H2X9; KCC2 cells, thallium flux FluoZin-2 fluorescence; B-score of Tl+ flux slope (higher = more flux/activation; lower = inhibition) at 10 µM; 2.2% of 190,000 active;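 active means thallium flux slope and its plate-corrected score both differing from the plate sample mean at a set confidence after two filtering rounds, in either direction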;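 further: slope of fluorescence scaled to starting intensity during 10 to 20 s after thallium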
WT yeast gro inh: growth inhibition of WT yeast, mitochondrial fusion screen. mitochondrial fusion phenotypic screen, WT strain. inhibition, % at 10 µM. 2.1% of 190,000 active. AID 1362; in the data active means inhibition above about 58%; tested in S. cerevisiae
Rad51 HR inh: Rad51 (human) homologous recombination inhibition; Q06609; hRad51 DNA strand exchange, fluorescence dequenching; inhibition, % at 10 µM; 0.085% of 200,000 active;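 active means inhibition above 40% at the single screening dose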
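material = hRad51 filaments on single-stranded DNA | timing = filaments 15 min 37 °C, then compound 30 min | signal = FRET fluorescence dequenching, excitation 485 nm, emission 520 nm | benchmarks = control wells and blank wells on each plate | evaluation = percent inhibition relative to plate controls and blanks | compound = 10 µM final, single point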
KCC2 secondary: KCC2 (human) modulation, secondary assay; shares compounds with KCC2 mod; HEK293-KCC2, thallium flux, FluoZin2 fluorescence; stronger effect = higher value; normalised thallium flux (F/F0 slope) at 10 µM; 15% of 3,700 active; AID 1713;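 active means thallium flux slope above the same plate's solvent-only control mean plus 3 SD; inconclusive means the two replicate wells disagree; inactive means no significant difference from solvent-only control wells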
KCC2 bumet counter: thallium flux persisting under bumetanide in KCC2 cells, counter-screen secondary assay | shares compounds with KCC2 mod | normalized thallium flux at 10 µM | AID 1714 | HEK293-KCC2 + bumetanide/ouabain, thallium flux FluoZin2; stronger effect = higher value | 49% of 3,700 active;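 active means thallium entry rate above the same plate's blocked-transporter control wells by more than 3 SD; inconclusive means the two repeat wells disagree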;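 further: raw slope of fluorescence over initial fluorescence between 10 and 20 s after thallium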
KCC2 secondary2: confirmation of human KCC2 transport modulators. HEK293-KCC2, thallium flux FluoZin2 fluorescence; actives lie on both sides; F/F0 rise rate, 10–20 s post-thallium. shares compounds with KCC2 mod. normalized thallium flux at 10 µM. 23% of 3,700 active;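 active means thallium flux slope more than 3 SD above or below the plate's solvent-only control mean, mostly below; inconclusive means the two repeat wells disagreed; inactive means no significant shift from solvent-only controls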
HEK counter1: counter-screen for KCC2 modulators: effect in parental HEK293 cells; shares compounds with KCC2 mod; thallium flux FluoZin2, ouabain; baseline-ratio fluorescence slope, 10–20 s after thallium; thallium flux rate (normalised fluorescence) at 10 µM; 46% of 3,700 active;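 active means thallium flux rate significantly above the same plate's solvent-only control wells, beyond their mean plus 3 SD; inconclusive means the two replicate wells gave conflicting results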
KCC2 retest ouab: confirmation of human KCC2 modulators with ouabain; AID 1717; HEK293-KCC2, thallium flux FluoZin2 fluorescence; bidirectional: low = inhibitor, high = activator; raw Tl+ flux slope (below DMSO = inhibition, above = activation) at 10 µM; shares compounds with KCC2 mod; 48% of 3,700 active;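 active means thallium flux slope beyond 3 SD from same-plate DMSO control mean in most replicates, usually higher, sometimes lower; inconclusive means repeat tests gave conflicting results; inactive means no significant difference from controls in most replicates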;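 further: slope of initial-normalized fluorescence between seconds 10 and 20 after thallium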
HEK293 Tl flux2: counter-screen for KCC2 modulators: effect in parental HEK293 cells; shares compounds with KCC2 mod; thallium flux FluoZin-2 fluorescence slope; 33% of 3,700 active; AID 1718; thallium flux slope at 10 µM;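 active means thallium flux slope above the same plate's solvent-control mean plus 3 SD in both duplicate wells; inconclusive means duplicate wells that disagreed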;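 further: run without ouabain in cells lacking the KCC2 cotransporter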
Large screens that a line does not name were inactive (follow-up assays come after a bar, where shown). Rows were chosen to be rich in hits. Some 4.2% of all compounds tested hit in one or more screens of this group.

FC(F)(F)c1ccc(NC2=NCCCS2)cc1	none (no result: Ins promoter up, Autophagy HCS, KCC2 mod, WT yeast gro inh, Rad51 HR inh)
O=C(COc1ccc(Cl)cc1Cl)N1CCN(C/C=C/c2ccccc2)CC1	KCC2 mod -6.8 (no result: Ins promoter up) | KCC2 secondary inactive | KCC2 bumet counter inactive | KCC2 secondary2 inactive | HEK counter1 inactive | KCC2 retest ouab inactive | HEK293 Tl flux2 inactive
COc1ccc(CN2C(=O)NC(=O)/C(=C/c3ccc([N+](=O)[O-])o3)C2=O)cc1	none (no result: Ins promoter up, SKKanGAS inh)
NS(=O)(=O)c1ccc(N=Cc2c(O)n(C3CCCCC3)c(=O)n(C3CCCCC3)c2=O)cc1	SKKanGAS inh 51, WT yeast gro inh 96 (no result: KCC2 mod, Rad51 HR inh)
COc1ccc(C2c3c(nc(C)[nH]c3=O)Oc3c2c(=O)oc2ccccc32)cc1 (stereo unspecified)	none (no result: Autophagy HCS, WT yeast gro inh)
O=c1[nH]c(=S)n(Cc2ccco2)c(O)c1C=NCc1cccs1	KCC2 mod -3.2 | KCC2 secondary inactive | KCC2 bumet counter inactive | KCC2 secondary2 inconclusive | HEK counter1 inactive | KCC2 retest ouab 0.02 | HEK293 Tl flux2 inactive
CCn1c(O)c(C=Nc2ccc(S(N)(=O)=O)cc2)c(=O)n(CC)c1=S	none
Cc1cc(OCC(=O)O)c2c3c(c(=O)oc2c1)CCCC3	none
CCOc1ccccc1-n1c(O)c(C=NCCCn2ccnc2)c(=O)[nH]c1=O	none (no result: Autophagy HCS, WT yeast gro inh)
CC(C)C[C@H](NC(=O)[C@@H]1CCCN1C(=O)[C@@H](N)Cc1ccc(O)cc1)C(=O)NCC(N)=O	KCC2 mod -3.1 (no result: Ins promoter up) | KCC2 secondary inconclusive | KCC2 bumet counter 0.0057 | KCC2 secondary2 inactive | HEK counter1 inconclusive | KCC2 retest ouab inactive | HEK293 Tl flux2 inactive
CCCC/C(C)=C/[C@@H](NP(=O)(c1ccccc1)c1ccccc1)c1ccccc1	SKKanGAS inh 73, WT yeast gro inh 91
O=C(NC(=O)N1CCC2(CC1)OCCO2)c1ccc(Cl)cc1	none (no result: Rad51 HR inh)
CC(C)c1ccc(N=Cc2c(O)n(C3CC3)c(=S)[nH]c2=O)cc1	none (no result: Ins promoter up, Autophagy HCS, WT yeast gro inh, Rad51 HR inh)
COC(=O)c1ccc(COc2cc(C)cc3oc(=O)c4c(c23)CCCC4)o1	none (no result: KCC2 mod) | KCC2 secondary inactive | KCC2 bumet counter inactive | KCC2 secondary2 inactive | HEK counter1 0.0049 | KCC2 retest ouab inconclusive | HEK293 Tl flux2 inactive
O=c1[nH]c(=O)n(Cc2ccc(F)cc2)c(O)c1C=NCc1cccnc1	KCC2 mod 4.4 | KCC2 secondary inactive | KCC2 bumet counter inactive | KCC2 secondary2 inactive | HEK counter1 inactive | KCC2 retest ouab inactive | HEK293 Tl flux2 inactive
CC(C)CC(NC(=O)C1CCCCC1)C(=O)N1CCC2(CC1)OCCO2 (stereo unspecified)	none (no result: KCC2 mod)
CCC(C)n1c(O)c(C=Nc2cccc(C(F)(F)F)c2)c(=O)[nH]c1=S (stereo unspecified)	none | KCC2 secondary inactive | KCC2 bumet counter 0.018 | KCC2 secondary2 inactive | HEK counter1 0.019 | KCC2 retest ouab 0.025 | HEK293 Tl flux2 0.015
CCCCn1c(O)c(/C=C/C=Nc2ccccc2)c(=O)[nH]c1=O	KCC2 mod -4.7 | KCC2 secondary 0.0026 | KCC2 bumet counter -0.0018 | KCC2 secondary2 0.025 | HEK counter1 0.0019 | KCC2 retest ouab 0.0084 | HEK293 Tl flux2 0.007
CCCCn1c(=O)c(C(=O)Nc2ccccc2)c(O)c2ccccc21	none (no result: Ins promoter up)
O=c1[nH]c(=O)n(Cc2ccco2)c(O)c1C=NCc1cccs1	none (no result: KCC2 mod)
